# Published values from different studies.
# Each line is one published result; the experiments were not run side by side.
# Target: RAC-alpha serine/threonine-protein kinase (AKT1, Homo sapiens, UniProt P31749)
Compound,assay,setting,remaining binding [%]
c1cnn2ncc(-c3ccnc(N4CCC45COC5)n3)c2c1,binding,1 µM,95
FC(F)(F)c1ccc2c(c1)nc(-c1cccnc1)n2C1CC1,"cell-free assay, competition with immobilised ligand",1 µM,100
O=C(c1ccc(Nc2nccc(-c3cc4ccccc4s3)n2)cc1)N1CCC(N2CCCC2)CC1,"binding, competition with immobilised ligand",1 µM,100
Cc1nc(N2CC[C@@H](O)C2)ncc1-c1cc(C(F)(F)F)cc2[nH]ncc12,"binding, competition with immobilised ligand",1 µM,100
O=C(NCCCN1CCOCC1)c1ccc(Nc2nccc(-c3cc4ccccc4s3)n2)cc1,"binding, competition with immobilised ligand",1 µM,100
COc1ccnn2ncc(-c3ccnc(N(C)C)n3)c12,binding,1 µM,100
C[C@@H]1CN(c2ccc3ncc(-c4ccc5[nH]nc(C6CC6)c5c4)n3n2)C[C@H](C)O1,"binding, competition with immobilised ligand",0.5 µM,100
CC1=C(C#N)C(c2ccc3c(c2)c(NC(=O)c2ccccc2C)nn3C)C(C#N)=C(C)N1,"cell-free assay, competition with immobilised ligand",1 µM,94
F[C@@H]1CCN(c2nccc(-c3cnn4ncccc34)n2)C1,binding,1 µM,100
N#Cc1ccccc1CSc1nnc2c(n1)[nH]c1ccccc12,"binding, competition with immobilised ligand",10 µM,85
CNC(=O)[C@@H]1CC[C@@H](n2c(-c3ccc4cnccc4c3)nc3ccc(C(=O)NCc4cccc(C(N)=O)c4)cc32)C1,"binding, competition with immobilised ligand",1 µM,100
O=C(Nc1cnc(Oc2ccc(F)cc2)nc1)N1CCc2ncccc2[C@@H]1c1ccc(F)cc1,"cell-free assay, competition with immobilised ligand",1 µM,100
Nc1ncc2c(n1)-c1c([nH]c3ccc(C#CC4CC4)cc13)CCCC2,"binding, competition with immobilised ligand",1 µM,95
C[C@H]1CCN(c2nccc(-c3cnn4ncccc34)n2)C1,binding,1 µM,92
O=C(NCC1CCOCC1)c1n[nH]cc1NC(=O)c1c(F)cccc1F,"binding, competition with immobilised ligand",1 µM,95
N#Cc1ccc(Nc2ccc3[nH]c(=O)[nH]c3c2)c(Cl)c1,"cell-free assay, competition with immobilised ligand",1 µM,67
CC(C)(C)c1ccc(-c2nc(CBr)nn2-c2cccc(O)c2)cc1,"cell-free assay, competition with immobilised ligand",10 µM,94
